According to paper PMC3736091 (Molecular cancer therapeutics, 2013):
“And” between values parts separate entries of the source, which are not always exact repeats. Identical values can stand only once. Marks after values point to notes of the source that are not given here.

Tests used:
human tumour cell lines [1] = conditions: cited from earlier work
[2] = target: ATM activity in SW620 cells (Homo sapiens, UniProt Q13315); test: Inhibition of cellular ATM activity, SW620; type: cell-based
ATR = ATR (Homo sapiens, UniProt Q13535); conditions: read-out: Enzyme IC50 ATR; purified enzyme; data previously reported; cited from earlier work
PI4K = conditions: read-out: Enzyme IC50 PI4K; purified enzyme; data previously reported; cited from earlier work
PI3K = conditions: read-out: Enzyme IC50 PI3K; purified enzyme; data previously reported; cited from earlier work
[3] = Plasma and tumour concentrations in SW620 tumour-bearing nude mice; type: in vivo; conditions: for Tumour concentration: SW620 xenograft
Summary of the method: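 Female CD-1 nude mice carried SW620 s.c. flank xenografts (1×10^7 cells) of ~650 mm³. Test compound was given at 50 mg/kg i.p. in equimolar phosphoric acid/saline, pH 4. The comparator ATM inhibitor was given at 10 mg/kg i.p. in phosphoric acid, 5% DMSO, 10% encapsin, pH 4. Dosing volume was 10 ml/kg. Plasma and tumour were sampled at 1 and 4 h and analysed by HPLC; the tumour detection limit was 0.5 μM.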

[4] = target: ATM activity in HCT116 cells (Homo sapiens, UniProt Q13315); test: Inhibition of IR-induced ATM activity, HCT116; type: cell-based; conditions: 1 μM
SW620 xenografts = test: Anti-tumour efficacy, SW620 xenografts; type: in vivo, mice
MDA-MB-231 cells = test: Clonogenic survival assay, MDA-MB-231; type: cell-based, human; conditions: MDA-MB-231, etoposide 1 μM + KU59403 1 μM (Figure 1D)
Summary of the method: (§1)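 Clonogenic assay in RPMI 1640 + 10% FBS, 37°C, 5% CO2, <30 passages; HCT116-N7 stably expresses HPV16 E6. Exponentially growing cells had 16 h exposure to cytotoxic (etoposide, doxorubicin or camptothecin; etoposide 1 μM for the bar data) ± test compound 1 μM in 0.5% DMSO, then were seeded for colonies. Survival was normalised to DMSO or inhibitor-alone control. Enhancement factor = survival cytotoxic alone ÷ survival combination, per experiment; 3 independent experiments.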

[5] = Plasma and tissue concentrations in Balb/C mice; type: in vivo; conditions: 25 mg/kg i.v., female Balb/C mice, at 4 hr
Summary of the method: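 Female Balb/C mice (non-tumour-bearing) received 25 mg/kg i.v. (10 ml/kg) in equimolar phosphoric acid/saline, pH 4. At time points to 4 h, mice were bled by terminal cardiac puncture. Plasma was stored at −20 °C; brain, liver, spleen and lung were snap frozen and homogenised in PBS (1:3 w/v). Samples underwent HPLC against a plasma standard curve (0.05-10 μg/ml); tissue was quantified by method of addition. n = 3 mice per time point.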

HCT116 cells = test: Clonogenic survival assay, HCT116; type: cell-based, human; conditions: HCT116, etoposide 1 μM + KU59403 1 μM (Figure 1D)
Summary of the method: as §1

HCT116-N7 cells = test: Clonogenic survival assay, HCT116-N7; type: cell-based, human; conditions: HCT116-N7, etoposide 1 μM + KU59403 1 μM (Figure 1D)
Summary of the method: as §1

[6] = test system: ATM activity in MDA-MB231 cells; test: Inhibition of IR-induced ATM activity, MDA-MB231; type: cell-based, human; conditions: 1 μM
Body weight = type: in vivo, mice; conditions: for Maximum body weight loss: SW620 xenograft studies
LoVo cells = test: Clonogenic survival assay, LoVo; type: cell-based, human; conditions: for Enhancement factor / % Survival Cytotoxic + KU59403: LoVo; for Enhancement factor: 1 μM KU59403
Summary of the method: as §1

HCT116-N7 xenografts = test: Anti-tumour efficacy, HCT116-N7 xenografts; type: in vivo, mice
ATM [7] = target: T1, ATM (Homo sapiens, UniProt Q13315); test: Enzyme inhibition, purified ATM; type: biochemical
Summary of the method: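 Enzymes were isolated from HeLa cells: ATM plus DNA-PK, PI3K, ATR, PI4K and mTOR. Activity was measured across increasing test compound concentrations. IC50 was calculated from sigmoid plots of inhibitor concentration versus activity. Values are the mean of five independent experiments.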

SW620 cells = test: Clonogenic survival assay, SW620; type: cell-based, human; conditions: for Enhancement factor: 1 μM KU59403
Summary of the method: as §1

human tumour cell lines [8] = test: Concentration needed for in vitro chemo- and radio-sensitisation; type: cell-based
ATM [9] = target: T1, ATM; conditions: read-out: Enzyme IC50 ATM; purified enzyme; data previously reported; cited from earlier work
[10] = KU59403 12.5 mg/kg 2× daily ×5 alone
[11] = KU59403 25 mg/kg daily ×5 alone
[12] = etopophos + KU59403 6 mg/kg 2× daily ×5
[13] = etopophos + KU59403 12.5 mg/kg 1× daily ×5 5 hr post
[14] = etopophos + KU59403 12.5 mg/kg 1× daily ×5 concurrent
[15] = etopophos + KU59403 12.5 mg/kg 2× daily ×5
[16] = etopophos + KU59403 25 mg/kg 2× daily ×5
[17] = irinotecan + KU59403 25 mg/kg daily ×5
[18] = etopophos 11.35 mg/kg i.p. daily ×5 + KU59403 25 mg/kg i.p. twice daily for 5 days

T1 sequence (Q13315 whole entry): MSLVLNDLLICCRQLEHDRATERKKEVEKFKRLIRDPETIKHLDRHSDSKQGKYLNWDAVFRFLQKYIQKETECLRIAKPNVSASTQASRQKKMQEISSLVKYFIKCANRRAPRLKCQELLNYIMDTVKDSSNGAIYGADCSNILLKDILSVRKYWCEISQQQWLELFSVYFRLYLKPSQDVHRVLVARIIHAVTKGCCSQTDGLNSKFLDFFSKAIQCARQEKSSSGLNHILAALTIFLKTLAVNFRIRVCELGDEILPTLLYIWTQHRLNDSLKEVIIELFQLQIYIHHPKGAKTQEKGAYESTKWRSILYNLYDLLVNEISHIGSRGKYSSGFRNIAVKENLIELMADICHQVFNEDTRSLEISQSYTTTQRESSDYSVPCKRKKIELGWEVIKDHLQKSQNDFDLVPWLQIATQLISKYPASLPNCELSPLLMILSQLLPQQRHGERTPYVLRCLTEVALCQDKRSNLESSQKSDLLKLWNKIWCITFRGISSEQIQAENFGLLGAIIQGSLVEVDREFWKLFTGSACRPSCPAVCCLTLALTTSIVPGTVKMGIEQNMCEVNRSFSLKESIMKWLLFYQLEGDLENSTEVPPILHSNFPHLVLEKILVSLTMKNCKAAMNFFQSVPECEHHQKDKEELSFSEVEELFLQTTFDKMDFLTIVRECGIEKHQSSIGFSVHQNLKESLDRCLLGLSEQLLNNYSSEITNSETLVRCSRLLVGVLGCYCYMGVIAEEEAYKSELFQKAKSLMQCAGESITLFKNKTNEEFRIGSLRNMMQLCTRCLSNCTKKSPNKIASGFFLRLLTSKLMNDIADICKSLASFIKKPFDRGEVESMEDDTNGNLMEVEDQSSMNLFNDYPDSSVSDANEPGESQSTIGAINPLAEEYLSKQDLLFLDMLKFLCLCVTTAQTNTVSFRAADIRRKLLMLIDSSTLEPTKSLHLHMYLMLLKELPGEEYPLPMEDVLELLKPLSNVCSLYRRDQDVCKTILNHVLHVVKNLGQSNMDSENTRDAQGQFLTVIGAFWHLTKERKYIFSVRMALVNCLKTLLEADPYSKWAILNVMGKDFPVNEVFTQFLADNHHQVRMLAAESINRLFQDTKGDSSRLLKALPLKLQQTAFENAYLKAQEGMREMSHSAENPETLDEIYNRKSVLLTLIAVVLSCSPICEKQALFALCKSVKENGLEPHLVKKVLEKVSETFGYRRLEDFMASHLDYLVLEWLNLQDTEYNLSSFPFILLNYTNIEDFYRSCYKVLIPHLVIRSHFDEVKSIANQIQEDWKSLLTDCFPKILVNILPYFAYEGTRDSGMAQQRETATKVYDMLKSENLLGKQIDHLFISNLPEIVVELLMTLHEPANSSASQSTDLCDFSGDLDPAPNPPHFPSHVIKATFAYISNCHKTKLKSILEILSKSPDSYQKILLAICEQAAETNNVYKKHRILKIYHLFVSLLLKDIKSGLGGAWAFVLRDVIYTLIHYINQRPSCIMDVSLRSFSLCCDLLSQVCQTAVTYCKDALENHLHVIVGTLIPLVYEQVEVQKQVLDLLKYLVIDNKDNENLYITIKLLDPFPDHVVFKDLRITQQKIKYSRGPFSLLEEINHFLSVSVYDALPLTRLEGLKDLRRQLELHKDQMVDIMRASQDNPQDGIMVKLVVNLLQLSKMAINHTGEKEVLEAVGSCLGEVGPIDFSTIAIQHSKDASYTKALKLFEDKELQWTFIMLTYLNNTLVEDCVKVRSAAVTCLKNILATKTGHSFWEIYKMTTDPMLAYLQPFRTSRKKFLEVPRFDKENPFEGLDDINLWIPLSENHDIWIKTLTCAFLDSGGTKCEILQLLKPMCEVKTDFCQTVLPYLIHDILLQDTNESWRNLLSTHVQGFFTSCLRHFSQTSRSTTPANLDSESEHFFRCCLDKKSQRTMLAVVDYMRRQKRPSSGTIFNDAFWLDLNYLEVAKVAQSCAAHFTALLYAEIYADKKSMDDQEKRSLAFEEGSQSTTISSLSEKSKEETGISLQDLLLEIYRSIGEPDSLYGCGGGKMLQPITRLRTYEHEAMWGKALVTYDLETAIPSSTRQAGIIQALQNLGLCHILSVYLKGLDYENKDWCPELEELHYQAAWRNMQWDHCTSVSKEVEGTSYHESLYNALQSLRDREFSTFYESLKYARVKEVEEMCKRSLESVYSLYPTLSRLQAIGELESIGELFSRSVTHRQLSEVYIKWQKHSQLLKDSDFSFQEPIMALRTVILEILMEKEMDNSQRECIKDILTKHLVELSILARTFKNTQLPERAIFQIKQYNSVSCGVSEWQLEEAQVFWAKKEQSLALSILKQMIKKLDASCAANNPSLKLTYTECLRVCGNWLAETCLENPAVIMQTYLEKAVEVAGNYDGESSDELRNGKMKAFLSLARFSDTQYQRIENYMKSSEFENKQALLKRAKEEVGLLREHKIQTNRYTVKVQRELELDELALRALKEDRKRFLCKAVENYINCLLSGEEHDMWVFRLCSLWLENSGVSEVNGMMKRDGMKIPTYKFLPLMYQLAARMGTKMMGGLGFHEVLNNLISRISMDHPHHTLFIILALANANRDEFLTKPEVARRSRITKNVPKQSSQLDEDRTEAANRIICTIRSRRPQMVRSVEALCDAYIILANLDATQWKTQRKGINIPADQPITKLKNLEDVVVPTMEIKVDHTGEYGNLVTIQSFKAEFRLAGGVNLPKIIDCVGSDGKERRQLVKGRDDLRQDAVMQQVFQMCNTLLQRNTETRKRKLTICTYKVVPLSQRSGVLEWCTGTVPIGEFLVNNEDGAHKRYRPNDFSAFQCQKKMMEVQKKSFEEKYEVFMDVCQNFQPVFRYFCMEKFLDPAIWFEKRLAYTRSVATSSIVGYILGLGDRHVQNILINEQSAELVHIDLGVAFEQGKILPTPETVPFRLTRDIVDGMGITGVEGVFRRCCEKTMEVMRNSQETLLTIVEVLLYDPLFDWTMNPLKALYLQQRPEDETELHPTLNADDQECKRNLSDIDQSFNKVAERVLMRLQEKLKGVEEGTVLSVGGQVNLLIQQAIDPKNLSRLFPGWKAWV
ATM activity in SW620 cells, sequence (Q13315 whole entry): as above
ATM activity in HCT116 cells, sequence (Q13315 whole entry): as above

## O=c1cc(-c2cccc3c2Sc2ccccc2S3)oc(N2CCOCC2)c1 [KU55933]
Human tumour cell lines [1]
  Concentration needed to induce in vitro chemo- and radio-sensitisation: 10 µM
[2]; 10 μM
  Inhibition of ATM activity: substantially inhibited ATM activity
ATR
  IC50: > 10 µM
PI4K
  IC50: > 10 µM
PI3K
  IC50: 1.7 µM
[3]; 10 mg/kg i.p., below limit of detection
  Tumour concentration: < 0.5 µM
[3]; single dose 10 mg/kg i.p., SW620-bearing nude mice
  Plasma concentration: over 1 μM

## CN1CCN(CCC(=O)Nc2ccc3c(c2)Sc2cccc(-c4cc(=O)cc(N5CCOCC5)o4)c2S3)CC1 [KU59403]
[4]
  Inhibition of IR-induced ATM activity: > 50%
SW620 xenografts; [10]
  Delay: 0.5 days
  Time to RTV4: 7 days
SW620 xenografts; [11]
  Delay: 5.5 days
  Time to RTV4: 12 days
SW620 xenografts; KU59403 25 mg/kg twice daily, SW620 xenografts
  Increase in etopophos-induced tumour growth delay: 3 fold
SW620 xenografts; [12]
  Delay: 5.5 days
  Enhancement (%): 38%
  Time to RTV4: 12 days
SW620 xenografts; [13]
  Delay: 3.5 days
  Time to RTV4: 10 days
SW620 xenografts; [14]
  Delay: 10 days
  Enhancement (%): 150%
  Time to RTV4: 16.5 days
SW620 xenografts; [15]
  Delay: 8.5 days
  Enhancement (%): 113 ^§ %
  Time to RTV4: 15 days
SW620 xenografts; [16]
  Delay: 11.5 days
  Time to RTV4: 18 days
SW620 xenografts; etopophos + KU59403 25 mg/kg 2× daily ×5, 25 mg/kg
  Enhancement (%): 190 ^* %
SW620 xenografts; [17]
  Delay: 19.5 days
  Time to RTV4: 26 days
SW620 xenografts; irinotecan + KU59403 25 mg/kg daily ×5, 25 mg/kg
  Enhancement (%): 144% and 144 ^* %
MDA-MB-231 cells
  Enhancement of etoposide cytotoxicity: 3.8 ± 1.8 fold
[5]
  Plasma concentration: less than 0.1 μM
HCT116 cells
  Enhancement of etoposide cytotoxicity: 2.3 ± 1.6 fold
HCT116-N7 cells
  Enhancement of etoposide cytotoxicity: 3.8 ± 2.5 fold
[6]
  Inhibition of IR-induced ATM activity: approximately 50%
[2]; 1 μM
  Inhibition of ATM activity: > 50%
Body weight; [10]
  Nadir % Starting Body weight: 100%
Body weight; [11]
  Nadir % Starting Body weight: 99.7%
Body weight; combination of KU59403 and etopophos
  Maximum body weight loss: 7%
Body weight; [12]
  Nadir % Starting Body weight: 96.9%
Body weight; [13]
  Nadir % Starting Body weight: 94.3%
Body weight; [14]
  Nadir % Starting Body weight: 96.5%
Body weight; [15]
  Nadir % Starting Body weight: 94.9%
Body weight; [16]
  Nadir % Starting Body weight: 93.3%
Body weight; given as a single agent
  Maximum body weight loss: < 2%
Body weight; [17]
  Nadir % Starting Body weight: 100%
LoVo cells; LoVo cells, KU59403 1 μM alone, 16 hr
  % survival, inhibitor alone: 88± 7%
LoVo cells; camptothecin 10 nM
  Enhancement factor: 7 and 6.9 ± 3.8
LoVo cells; doxorubicin 10 nM + 1 μM KU59403, 16 hr
  % Survival Cytotoxic + KU59403: 16 ± 6.9 %
LoVo cells; doxorubicin 10 nM
  Enhancement factor: 3.2 ± 1
LoVo cells; doxorubicin 100 nM + 1 μM KU59403, 16 hr
  % Survival Cytotoxic + KU59403: 0.35 ± 0.04 %
LoVo cells; doxorubicin 100 nM
  Enhancement factor: 6.1 ± 2.1
LoVo cells; etoposide 100 nM + 1 μM KU59403, 16 hr
  % Survival Cytotoxic + KU59403: 18 ± 0.5 %
LoVo cells; etoposide 100 nM
  Enhancement factor: 3.3 ± 0.4
LoVo cells; etoposide 1 μM + 1 μM KU59403, 16 hr
  % Survival Cytotoxic + KU59403: 1.1 ± 0.2 %
LoVo cells; etoposide 1 μM
  Enhancement factor: 3.8 ± 1.5
HCT116-N7 xenografts; KU59403 25 mg/kg twice daily, HCT116-N7 xenografts
  Increase in etopophos-induced tumour growth delay: 3 fold
HCT116-N7 xenografts; [18]
  Enhancement of etopophos activity: 300%
  Etopophos-induced tumour growth delay: 8.5 days
ATM [7]
  Specificity for ATM over other members of the PI3K (PIKK) family tested: at least 1000 fold
[3]; 50 mg/kg i.p., SW620-bearing nude mice
  Time plasma concentration maintained: at least 4 hours
[3]; 50 mg/kg i.p., 4 hour time point
  Tumour concentration: 1.9 µM
[3]; single dose 50 mg/kg i.p., SW620-bearing nude mice, 1 and 4 hours
  Plasma concentration: 5 µM
SW620 cells; SW620, camptothecin 10 nM + 1 μM KU59403, 16 hr
  % Survival Cytotoxic + KU59403: 0.71 ± 0.35 %
SW620 cells; SW620, camptothecin 10 nM
  Enhancement factor: 4 and 4.3 ± 2.8
SW620 cells; SW620, doxorubicin 10 nM + 1 μM KU59403, 16 hr
  % Survival Cytotoxic + KU59403: 17 ± 0.2 %
SW620 cells; SW620, doxorubicin 10 nM
  Enhancement factor: 2.9 ± 0.6
SW620 cells; SW620, doxorubicin 100 nM + 1 μM KU59403, 16 hr
  % Survival Cytotoxic + KU59403: 0.01 ± .001%
SW620 cells; SW620, doxorubicin 100 nM
  Enhancement factor: 1.8 ± 0.7
SW620 cells; SW620, etoposide 100 nM + 1 μM KU59403, 16 hr
  % Survival Cytotoxic + KU59403: 35 ± 12 %
SW620 cells; SW620, etoposide 100 nM
  Enhancement factor: 2.9 ± 1.5
SW620 cells; SW620, etoposide 1 μM + 1 μM KU59403, 16 hr
  % Survival Cytotoxic + KU59403: 0.41 ± 0.23 %
SW620 cells; SW620, etoposide 1 μM + KU59403 1 μM (Figure 1D)
  Enhancement of etoposide cytotoxicity: 11.9 ± 4.7 fold and 12 fold
SW620 cells; SW620, etoposide 1 μM
  Enhancement factor: 12 ± 7
SW620 cells; SW620 cells, KU59403 1 μM alone, 16 hr
  % survival, inhibitor alone: 91± 6%
Human tumour cell lines [8]
  Concentration at which an effective chemo-sensitiser: 1 µM

## O=c1cc(N2CCOCC2)oc2c(-c3ccccc3)cccc12 [LY294002]
ATR
  IC50: 100 µM
ATM [9]
  IC50: > 100 µM
